The text below walks through data of publication PMC3544278 (Journal of Medicinal Chemistry, 2012).

In one series the target is T1, FAAH (Rattus norvegicus, UniProt P97612).
T1 sequence (P97612 1-579): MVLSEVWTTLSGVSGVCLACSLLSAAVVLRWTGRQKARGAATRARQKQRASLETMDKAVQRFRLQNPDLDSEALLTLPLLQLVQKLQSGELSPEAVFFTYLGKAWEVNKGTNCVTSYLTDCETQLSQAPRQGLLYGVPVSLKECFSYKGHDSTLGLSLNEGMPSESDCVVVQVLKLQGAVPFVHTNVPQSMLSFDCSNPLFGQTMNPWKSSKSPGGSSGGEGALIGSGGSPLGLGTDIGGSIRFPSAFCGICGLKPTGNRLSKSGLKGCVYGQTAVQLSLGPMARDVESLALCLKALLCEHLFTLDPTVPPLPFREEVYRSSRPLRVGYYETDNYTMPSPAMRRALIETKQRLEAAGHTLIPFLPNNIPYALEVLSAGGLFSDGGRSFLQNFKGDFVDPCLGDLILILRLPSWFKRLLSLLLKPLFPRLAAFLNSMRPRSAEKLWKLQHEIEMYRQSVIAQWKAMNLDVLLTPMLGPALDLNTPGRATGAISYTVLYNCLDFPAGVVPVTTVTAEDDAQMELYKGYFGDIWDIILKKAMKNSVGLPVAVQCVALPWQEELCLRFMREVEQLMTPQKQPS
In words: Irreversible binding of [11C]-radiotracers to FAAH in rat brain parenchyma. Format: in vivo.

Series [1] can be described thus: Biodistribution of [11C]-radiotracers in rat brain. It is filed as in vivo. The settings on record: mean (n = 5) ± SD. A digest of the protocol:
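Conscious restrained rats (n = 5/time point) received 30–60 MBq [11C]-radiotracer (70–170 GBq/μmol; 0.3–0.8 nmol) iv by tail vein in buffered saline with 0.5% Tween 80. After decapitation, brain regions were excised, blotted, weighed, gamma-counted and decay-corrected against injected-dose standards. SUV = %ID/g […] body weight (kg). Blocking groups got an FAAH inhibitor (2 mg/kg ip, saline/Tween 80) or vehicle 30 min before. Student's t test.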

Marks after values point to notes of the source that are not given here.

Consider `O=C(NC1CCCCC1)Oc1cc(O)cc(-c2ccccc2)c1` [[^11C]1, [^11C-carbonyl]N-cyclohexyl-5-hydroxy[1,1′-biphenyl]-3-ylcarbamic acid ester], for which, at FAAH, the “% bound (irreversibly) at 60 min postinjection” value is “about 90%”. Further, in series [1] (2 min post iv injection), the “Regional brain uptake, cortex (2 min)” value came to 2.40 ± 0.18 SUV and the “Regional brain uptake, hypothalamus (2 min)” value was found to be 1.61 ± 0.23 SUV. For the same molecule, in series [1] (40 min post iv injection), the “Regional brain uptake, cortex (40 min)” value amounted to 2.49 ± 0.25 SUV and the “Regional brain uptake, hypothalamus (40 min)” value was found to be 1.14 ± 0.13 SUV. Besides, the “Regional brain uptake, cortex (40 min, blocked)” value in series [1] (40 min post iv injection, pretreated with compound 2 (2 mg/kg, ip)) is 0.36 ± 0.04 ^b SUV.
